The subject of this assay is Mycobacterium tuberculosis. Nature of the assay: Antimicrobial activity against Mycobacterium tuberculosis H37Rv ATCC 27294 by microplate alamar blue assay. The class given is functional, organism-based. The gist of the method: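 M. tuberculosis H37Rv (ATCC 27294) grown in BACTEC 12B medium and tested by microplate Alamar Blue assay. Compounds were dissolved in DMSO, diluted with distilled water, and tested as ten 2-fold dilutions. Read-out was fluorescence. IC90 is the concentration giving 90% fluorescence reduction versus controls; IC50 is defined the same way at 50%.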
In general terms: Resazurin is reduced to fluorescent resorufin, in cell work by metabolically active cells.

≈ marks a conversion by molar mass, not a printed value.

For `COC(=O)Cn1nc(-c2ccc(Cl)cc2)ccc1=O`, half-maximal inhibition (IC50) was put at 94.2 µg/mL (≈ 338 µM) and the concentration for an effect of 90% (IC90) – broadly, the concentration at which the effect reaches the 90% level – was greater than 100 µg/mL.

For the molecule `CCOC(=O)Cn1nc(-c2ccc(C)cc2)ccc1=O`, the IC50 (commonly the concentration needed to halve the response being measured) was greater than 100 µg/mL and the IC90 was greater than 100 µg/mL.

For `CCOC(=O)C(C)n1nc(-c2ccc(Cl)cc2)ccc1=O` (stereo unspecified), the half-inhibitory concentration (IC50) is 28.6 µg/mL (≈ 93.2 µM) and the 90% effect level (IC90) was put at 46 µg/mL (≈ 150 µM).

In turn, `COC(=O)Cn1nc(-c2ccc(C)cc2)ccc1=O` had an IC50 greater than 100 µg/mL and an IC90 greater than 100 µg/mL.

`CCOC(=O)C(C)n1nc(-c2ccc(Br)cc2)ccc1=O` (stereo unspecified) came in with an IC50 of 26.8 µg/mL (≈ 76.5 µM) and an IC90 of 47.5 µg/mL (≈ 135 µM).

The molecule `COC(=O)Cn1nc(-c2ccc(Br)cc2)ccc1=O` displayed a 50% inhibitory concentration (IC50) of 73.2 µg/mL (≈ 227 µM) and a 90% effect concentration (IC90) greater than 100 µg/mL.

As to `Cc1ccc(-c2ccc(=O)n(CC(N)=O)n2)cc1`, the IC50 is greater than 100 µg/mL and the concentration for an effect of 90% (IC90) is greater than 100 µg/mL.

As for `NC(=O)Cn1nc(-c2ccc(Br)cc2)ccc1=O`, the IC50 was greater than 100 µg/mL and the IC90 is greater than 100 µg/mL.

`C=CCn1nc(-c2ccc(Cl)cc2)ccc1=O`: the IC50 was found to be 36.6 µg/mL (≈ 148 µM) and the concentration for an effect of 90% (IC90) worked out at 61.6 µg/mL (≈ 250 µM).

In turn, `CCOC(=O)Cn1nc(-c2ccc(Cl)cc2)ccc1=O` yielded a half-maximal inhibitory concentration (IC50) greater than 100 µg/mL and a 90% effect concentration (IC90) greater than 100 µg/mL.

The molecule `C=CCn1nc(-c2ccc(C)cc2)ccc1=O` gave a half-maximal inhibitory concentration (IC50) of 60.7 µg/mL (≈ 268 µM) and an IC90 of 76.5 µg/mL (≈ 338 µM).

Consider `C=CCn1nc(-c2ccc(Br)cc2)ccc1=O`, for which the IC50 came out at 37.8 µg/mL (≈ 130 µM) and the 90% effect level (IC90) was put at 46.8 µg/mL (≈ 161 µM).

On to `C#CCn1nc(-c2ccc(Cl)cc2)ccc1=O`, for which the IC50 was determined as 34.7 µg/mL (≈ 142 µM) and the 90% effect concentration (IC90) is greater than 100 µg/mL.

Take `NC(=O)Cn1nc(-c2ccc(Cl)cc2)ccc1=O`: the IC50 is greater than 100 µg/mL and the IC90 is greater than 100 µg/mL.

The molecule `CCOC(=O)Cn1nc(-c2ccc(Br)cc2)ccc1=O` registered a half-maximal inhibitory concentration (IC50) greater than 100 µg/mL and a 90% effect concentration (IC90) greater than 100 µg/mL.

`C#CCn1nc(-c2ccc(C)cc2)ccc1=O`: the IC50 stood at 63.7 µg/mL (≈ 284 µM) and the 90% effect level (IC90) was put at 89.2 µg/mL (≈ 398 µM).

As to `CCOC(=O)C(C)n1nc(-c2ccc(C)cc2)ccc1=O` (stereo unspecified), the half-inhibitory concentration (IC50) amounted to 64.9 µg/mL (≈ 227 µM) and the concentration for an effect of 90% (IC90) was determined as 84 µg/mL (≈ 293 µM).

`C#CCn1nc(-c2ccc(Br)cc2)ccc1=O` came in with an IC50 of 97.8 µg/mL (≈ 338 µM) and an IC90 greater than 100 µg/mL.

(Values after ChEMBL document CHEMBL1275300, “Synthesis and antituberculosis activity of some new pyridazine derivatives. Part II” (Eur J Med Chem, 2010).)
